Laboratory results taken from ChEMBL document CHEMBL4049460, “Trisubstituted Imidazoles with a Rigidized Hinge Binding Motif Act As Single Digit nM Inhibitors of Clinically Relevant EGFR L858R/T790M and L858R/T790M/C797S Mutants: An Example of Target Hopping” (J Med Chem, 2017).
Values after ≈ are worked out from the molar mass of the structure shown.

Assays:
[1] = target: T1, Epidermal growth factor receptor (Homo sapiens, UniProt P00533); experiment: Inhibition of recombinant human GST-tagged wild type EGFR ( 668 to 1210 residues) cytoplasmic domain expressed in baculovirus expression system preincubated for 20 mins followed by addition of [33P]-ATP measured after 2 hrs by filter-binding method; conditions: read-out: IC50
[2] = target: T2, Epidermal growth factor receptor (Homo sapiens, UniProt P00533, L858R); experiment: Inhibition of recombinant human GST-tagged EGFR L858R mutant cytoplasmic domain expressed in baculovirus expression system preincubated for 20 mins followed by addition of [33P]-ATP measured after 2 hrs by filter-binding method; conditions: read-out: IC50
[3] = target: T3, Epidermal growth factor receptor (Homo sapiens, UniProt P00533, L858R/T790M); experiment: (§1) Inhibition of recombinant human GST-tagged EGFR L858R/T790M double mutant cytoplasmic domain expressed in baculovirus expression system preincubated for 20 mins followed by addition of [33P]-ATP measured after 2 hrs by filter-binding method
[4] = target: Epidermal growth factor receptor (Homo sapiens, UniProt P00533, T790M/L858R); experiment: as §1
[5] = target: Epidermal growth factor receptor (Homo sapiens, UniProt P00533, T790M/C797S/L858R); experiment: (§2) Inhibition of recombinant human N-terminally GST-tagged EGFR L858R/T790M/C797S triple mutant expressed in baculovirus in Sf9 insect cells preincubated for 20 mins followed by addition of [33P]-ATP measured after 2 hrs by filter-binding method
[6] = target: Epidermal growth factor receptor (Homo sapiens, UniProt P00533, C797S/L858R/T790M); experiment: as §2
[7] = test system: Epidermal growth factor receptor (Homo sapiens), P00533 [L858R,T790M,C797S]; experiment: Potency index, ratio of osimertinib IC50 to compound IC50 for recombinant human N-terminally GST-tagged EGFR L858R/T790M/C797S triple mutant expressed in baculovirus in Sf9 insect cells
[8] = Solubility of the compound at pH 7.5 by UV-HPLC analysis; format: physicochemical; conditions: buffer
Outline: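 Solubility measured in the kinase assay buffer (pH 7.5); concentration determined by HPLC with UV detection.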

[9] = target: Mitogen-activated protein kinase 14 (Homo sapiens, UniProt Q16539); experiment: Inhibition of p38alpha MAPK (unknown origin) assessed as decrease in ATF2 phosphorylation at Thr69/71 at 1 uM after 1 hr by ELISA
[10] = target: T1, Epidermal growth factor receptor; experiment: Inhibition of wild-type EGFR (unknown origin)
[11] = target: T2, Epidermal growth factor receptor; experiment: Inhibition of EGFR L858R mutant (unknown origin)
[12] = target: T3, Epidermal growth factor receptor; experiment: Inhibition of EGFR L858R/T790M double mutant (unknown origin)

Mitogen-activated protein kinase 14, sequence (Q16539 whole entry): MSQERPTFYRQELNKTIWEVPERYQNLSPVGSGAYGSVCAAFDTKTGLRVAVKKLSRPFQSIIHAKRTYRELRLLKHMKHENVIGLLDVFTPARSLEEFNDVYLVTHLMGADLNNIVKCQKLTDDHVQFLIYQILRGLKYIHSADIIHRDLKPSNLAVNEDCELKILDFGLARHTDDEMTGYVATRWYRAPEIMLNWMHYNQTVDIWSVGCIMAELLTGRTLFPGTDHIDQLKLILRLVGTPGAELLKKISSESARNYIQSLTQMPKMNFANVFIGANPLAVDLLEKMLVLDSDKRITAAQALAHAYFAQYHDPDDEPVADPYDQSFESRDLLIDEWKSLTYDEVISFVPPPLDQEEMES

SMILES | IC50 [1] [nM] | IC50 [2] [nM] | IC50 [3] [nM] | IC50 [9] [nM] | also measured
CCC(=O)Nc1cccc(-c2cc3c(-c4[nH]c(-c5ccccc5)nc4-c4ccc(F)cc4)ccnc3[nH]2)c1 | 27.2 | 18.7 | 987 | – | –
Fc1ccc(-c2nc(-c3ccccc3)[nH]c2-c2ccnc3[nH]ccc23)cc1 | 712 | 631 | – | – | IC50 [4]: Not Active; IC50 [5]: Not Active
C=CC(=O)NCc1cccc(-c2cc3c(-c4[nH]c(-c5ccccc5)nc4-c4ccc(F)cc4)ccnc3[nH]2)c1 | 33.2 | 34.2 | 683 | – | –
OCCc1nc(-c2ccc(F)cc2)c(-c2ccnc3[nH]c(-c4ccccc4)cc23)[nH]1 | < 0.3 | < 0.3 | 12.5 | 4 | IC50 [6]: 7.64 nM; Ratio IC50 [7]: 35; solubility ([8]; read-out: solubility): 7 µg/mL (≈ 17.6 µM)
Oc1ccc(-c2nc(-c3ccccc3)c(-c3ccnc4[nH]c(-c5ccccc5)cc34)[nH]2)cc1 | 13.6 | 11.2 | 658 | 1 | –
C=CC(=O)NCc1cccc(-c2nc(C3CC3)c(-c3ccnc4[nH]c(-c5ccccc5)cc34)[nH]2)c1 | 4050 | 3920 | 11300 | – | –
OCCCc1nc(-c2ccc(F)cc2)c(-c2ccnc3[nH]c(-c4ccccc4)cc23)[nH]1 | – | – | – | 2 | IC50 [6]: 21.1 nM; IC50 [10]: < 0.5 nM; IC50 [11]: < 0.5 nM; IC50 [12]: 6.47 nM
OCCCCc1nc(-c2ccc(F)cc2)c(-c2ccnc3[nH]c(-c4ccccc4)cc23)[nH]1 | < 0.3 | < 0.3 | 8.39 | 2 | IC50 [6]: 8.4 nM; solubility [8]: Insoluble
C=CC(=O)NCc1cccc(-c2nc(-c3ccc(F)cc3)c(-c3ccnc4[nH]c(-c5ccccc5)cc34)[nH]2)c1 | 17.6 | 13 | 263 | – | –
CCC(=O)Nc1cccc(-c2c[nH]c3nccc(-c4[nH]c(CCCO)nc4-c4ccc(F)cc4)c23)c1 | 673 | 279 | 5900 | – | –
C=CC(=O)Nc1cccc(-c2cc3c(-c4[nH]c(-c5ccccc5)nc4-c4ccc(F)cc4)ccnc3[nH]2)c1 | 43.2 | 32.1 | 908 | – | –
C=CC(=O)Nc1cccc(-c2c[nH]c3nccc(-c4[nH]c(CCCO)nc4C4CC4)c23)c1 | 673 | 258 | – | – | IC50 [4]: Not Active; IC50 [5]: Not Active
